# Assay results: ChEMBL document CHEMBL3351236, “Prodrug oncrasin-266 improves the stability, pharmacokinetics, and safety of NSC-743380” (Bioorg Med Chem, 2014)
# The source made the active and inactive calls. The calls are words filed in the database; no cut-off is given here.
# Key:
# [1] = test system: Mus musculus; assay: Toxicity in Balb/c mouse assessed as serum ALT level at 150 mg/kg, ip dosed daily for 3 days using compound formulated in Solutol HS15 and ethyl alcohol measured on day 6; type: organism-based; parameters: dose 150 mg/kg, route intraperitoneal; details: in vivo, 72 h
# [2] = Stability in stock solution with Solutol HS15 and ethyl alcohol solvent at room temperature by HPLC method; type: physicochemical
# How it was run: (§1)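 Stock solutions were made by dissolving compound in 75% (w/v) Solutol HS15 in ethanol (about 20% v/v ethanol). Final concentrations were 8 mg/ml for prodrug and 5 mg/ml for parent. Stocks were stored at 4°C or room temperature; aliquots were frozen at −20°C before HPLC.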
# [3] = test system: NCI-H1299; assay: Anticancer activity against human H1299 cells at 0.03 to 30 uM by sulforhodamine B assay; type: functional, cell-based
# How it was run: (§2)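 Sulforhodamine B viability assay on lung cancer cells exposed to a range of compound concentrations for 3 days. Untreated reference: DMSO-treated cells set as 100. Values are mean ± SD of quadruplicate wells.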
# [4] = test system: Mus musculus; assay: Toxicity in Balb/c mouse assessed as serum AST level at 25 mg/kg, ip dosed daily for 8 days using compound formulated in Solutol HS15 and ethyl alcohol; details: in vivo, 192 h
# [5] = Stability in powder form in non-evacuated chambers at 37 degC after 90 days by HPLC method; type: physicochemical; details: read-out: Stability
# How it was run: (§3)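 Powders were kept at 4°C, room temperature (21°C) or 37°C and sampled for up to 90 days. Each aliquot was dissolved in DMSO, diluted with 9 volumes acetonitrile, and analyzed by HPLC for purity.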
# [6] = Stability in powder form in non-evacuated chambers at room temperature by HPLC method; type: physicochemical; how it was run: as §3
# [7] = Stability in powder form in non-evacuated chambers at 4 degC by HPLC method; type: physicochemical; how it was run: as §3
# [8] = test system: Tumour; assay: Drug level in tumor of Balb/c mouse xenografted with human Calu3 cells assessed as aldehyde metabolite level at 60 mg/kg, iv using compound formulated in Solutol HS15 and ethyl alcohol measured after 24 hrs by HPLC/MS method; type: ADME, organism-based, Neoplasm, Calu-3; parameters: dose 60 mg/kg, route intravenous; details: in vivo
# How it was run: (§4)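 Nude mice bearing subcutaneous Calu3 xenografts, 1 mouse per treatment group. Organs and tumor were taken 24 h later and kept at −80°C, then homogenized in methanol (50 mg/ml) on ice. Homogenate was extracted with acetonitrile containing 0.2% formic acid plus an internal standard, centrifuged, and the supernatant analyzed by HPLC/MS.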
# [9] = test system: Mus musculus; assay: Toxicity in Balb/c mouse assessed as mortality level at 300 mg/kg, ip using compound formulated in Solutol HS15 and ethyl alcohol measured after 1 day; type: organism-based; parameters: dose 300 mg/kg, route intraperitoneal; details: in vivo, 24 h
# How it was run: (§5)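 Acute toxicity: 3 Balb/c mice (7–8 weeks) per group, given i.p. 300 mg/kg on day 1 and again on day 2. Deaths were recorded by day; survivors were followed for 2 weeks.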
# [10] = test system: Mus musculus; assay: Toxicity in Balb/c mouse assessed as serum ALT level at 25 mg/kg, ip dosed daily for 8 days using compound formulated in Solutol HS15 and ethyl alcohol measured on day 6; type: organism-based; parameters: dose 25 mg/kg, route intraperitoneal; details: in vivo, 192 h
# [11] = Half life in Balb/c mouse at 25 mg/kg, iv using compound formulated in Solutol HS15 and ethyl alcohol by HPLC/MS method; type: ADME, organism-based; parameters: dose 25 mg/kg, route intravenous; details: in vivo
# How it was run: (§6)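 Balb/c mice received 25 mg/kg by tail vein in Solutol HS15/ethanol vehicle. Blood was drawn from the tail vein at 0, 1, 2, 3.5, 7 and 24 h, 3 mice per time point, into lithium-heparin tubes. Plasma (50 µl) was precipitated with 150 µl acetonitrile containing 0.2% formic acid and internal standard, iced 15 min, centrifuged, and the supernatant analyzed by HPLC/MS for parent and released drug.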
# [12] = Stability in stock solution with Solutol HS15 and ethyl alcohol solvent at 4 degC by HPLC method; type: physicochemical; how it was run: as §1
# [13] = test system: Mus musculus; assay: Toxicity in Balb/c mouse assessed as survival at 300 mg/kg, ip using compound formulated in Solutol HS15 and ethyl alcohol; type: organism-based; parameters: dose 300 mg/kg, route intraperitoneal; details: in vivo; how it was run: as §5
# [14] = test system: NCI-H460; assay: Anticancer activity against human H460 cells at 0.03 to 30 uM by sulforhodamine B assay; type: functional, cell-based; how it was run: as §2
# [15] = test system: Calu-3; assay: Anticancer activity against human Calu3 cells at 0.03 to 30 uM by sulforhodamine B assay; type: functional, cell-based; how it was run: as §2
# [16] = test system: Mus musculus; assay: Half life in Balb/c mouse assessed as oncrasin-72 release at 25 mg/kg, iv using compound formulated in Solutol HS15 and ethyl alcohol by HPLC/MS method; type: ADME, organism-based; parameters: dose 25 mg/kg, route intravenous; details: in vivo; how it was run: as §6
# [17] = test system: Kidney; assay: Drug level in kidney of Balb/c mouse xenografted with human Calu3 cells assessed as aldehyde metabolite level at 60 mg/kg, iv using compound formulated in Solutol HS15 and ethyl alcohol measured after 24 hrs by HPLC/MS method; type: ADME, organism-based, Calu-3; parameters: dose 60 mg/kg, route intravenous; details: in vivo; how it was run: as §4
# [18] = test system: Mus musculus; assay: Toxicity in Balb/c mouse assessed as changes in blood cell parameters at 150 mg/kg, ip dosed daily for 3 days using compound formulated in Solutol HS15 and ethyl alcohol measured after 48 hrs; type: organism-based; parameters: dose 150 mg/kg, route intraperitoneal; details: in vivo
# [19] = test system: Mus musculus; assay: Toxicity in Balb/c mouse assessed as serum ALP level at 150 mg/kg, ip dosed daily for 3 days using compound formulated in Solutol HS15 and ethyl alcohol measured on day 6; type: organism-based; parameters: dose 150 mg/kg, route intraperitoneal; details: in vivo, 72 h
# [20] = Stability in injectable solution with Solutol HS15 and ethyl alcohol and 0.9% NaCl assessed as drug hydrolysis within 7 hrs at 37 degC by HPLC method; type: physicochemical; details: read-out: Drug degradation
# [21] = test system: Tumour; assay: Drug level in tumor of Balb/c mouse xenografted with human Calu3 cells assessed as oncrasin-72 level at 60 mg/kg, iv using compound formulated in Solutol HS15 and ethyl alcohol measured after 24 hrs by HPLC/MS method; type: ADME, organism-based, Neoplasm, Calu-3; parameters: dose 60 mg/kg, route intravenous; details: in vivo; how it was run: as §4
# [22] = test system: Liver; assay: Drug level in liver of Balb/c mouse xenografted with human Calu3 cells assessed as aldehyde metabolite level at 60 mg/kg, iv using compound formulated in Solutol HS15 and ethyl alcohol measured after 24 hrs by HPLC/MS method; type: ADME, organism-based, Calu-3; parameters: dose 60 mg/kg, route intravenous; details: in vivo; how it was run: as §4
# [23] = test system: NCI-H157; assay: Anticancer activity against human NCI-H157 cells at 0.03 to 30 uM by sulforhodamine B assay; type: functional, cell-based; how it was run: as §2
# [24] = test system: Plasma; assay: Pro-drug conversion in human plasma assessed as oncrasin-72 release by HPLC method; type: ADME, cell-free
# [25] = test system: Kidney; assay: Drug level in kidney of Balb/c mouse xenografted with human Calu3 cells assessed as oncrasin-72 level at 60 mg/kg, iv using compound formulated in Solutol HS15 and ethyl alcohol measured after 24 hrs by HPLC/MS method; type: ADME, organism-based, Calu-3; parameters: dose 60 mg/kg, route intravenous; details: in vivo; how it was run: as §4
# [26] = Pro-drug conversion in pH 7.4 PBS solution assessed as oncrasin-72 release at 0.5 mg/ml by HPLC method; type: ADME; details: buffer, TDE = time-dependent effect
# How it was run: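 Stock in DMSO/acetonitrile was diluted in PBS pH 7.4 to 0.5 mg/ml, with final 12% DMSO and 18% acetonitrile. Incubated at 37°C for up to 24 h. Aliquots taken at 0.5, 1, 3, 6 and 24 h were held at −20°C, then diluted 50-fold in acetonitrile for HPLC. One of two experiments shown.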
# [27] = Drug level in liver of Balb/c mouse xenografted with human Calu3 cells at 60 mg/kg, iv using compound formulated in Solutol HS15 and ethyl alcohol measured after 24 hrs by HPLC/MS method; type: ADME, organism-based, Calu-3; parameters: dose 60 mg/kg, route intravenous; details: read-out: Drug uptake; how it was run: as §4
# [28] = test system: Intestine; assay: Drug level in intestine of Balb/c mouse xenografted with human Calu3 cells assessed as aldehyde metabolite level at 60 mg/kg, iv using compound formulated in Solutol HS15 and ethyl alcohol measured after 24 hrs by HPLC/MS method; type: ADME, organism-based, Calu-3; parameters: dose 60 mg/kg, route intravenous; details: in vivo; how it was run: as §4
# [29] = test system: Lung; assay: Drug level in lung of Balb/c mouse xenografted with human Calu3 cells assessed as aldehyde metabolite level at 60 mg/kg, iv using compound formulated in Solutol HS15 and ethyl alcohol measured after 24 hrs by HPLC/MS method; type: ADME, organism-based, Calu-3; parameters: dose 60 mg/kg, route intravenous; details: in vivo; how it was run: as §4
# [30] = Stability in injectable solution with Solutol HS15 and ethyl alcohol and 0.9% NaCl assessed as drug hydrolysis within 7 hrs at room temperature by HPLC method; type: physicochemical; details: injectable solution; read-out: Drug degradation
# [31] = test system: Mus musculus; assay: Toxicity in Balb/c mouse assessed as serum AST level at 150 mg/kg, ip dosed daily for 3 days using compound formulated in Solutol HS15 and ethyl alcohol measured on day 6; type: organism-based; parameters: dose 150 mg/kg, route intraperitoneal; details: in vivo, 72 h
# [32] = Stability in powder form in non-evacuated chambers at 37 degC after 1 to 14 days by HPLC method; type: physicochemical; how it was run: as §3
# [33] = test system: Mus musculus; assay: Toxicity in Balb/c mouse assessed as mortality at 150 mg/kg, ip dosed daily for 3 days using compound formulated in Solutol HS15 and ethyl alcohol measured on day 5; type: organism-based; parameters: dose 150 mg/kg, route intraperitoneal; details: in vivo, 72 h
# [34] = test system: Lung; assay: Drug level in lung of Balb/c mouse xenografted with human Calu3 cells assessed as oncrasin-72 level at 60 mg/kg, iv using compound formulated in Solutol HS15 and ethyl alcohol measured after 24 hrs by HPLC/MS method; type: ADME, organism-based, Calu-3; parameters: dose 60 mg/kg, route intravenous; details: in vivo; how it was run: as §4
# [35] = test system: Mus musculus; assay: Toxicity in Balb/c mouse assessed as histopathological changes in liver at 150 mg/kg, ip dosed once using compound formulated in Solutol HS15 and ethyl alcohol measured after 48 hrs; details: in vivo
# [36] = test system: Spleen; assay: Drug level in spleen of Balb/c mouse xenografted with human Calu3 cells assessed as aldehyde metabolite level at 60 mg/kg, iv using compound formulated in Solutol HS15 and ethyl alcohol measured after 24 hrs by HPLC/MS method; type: ADME, organism-based, Calu-3; parameters: dose 60 mg/kg, route intravenous; details: in vivo; how it was run: as §4
# [37] = test system: Mus musculus; assay: Toxicity in Balb/c mouse assessed as serum ALP level at 25 mg/kg, ip dosed daily for 8 days using compound formulated in Solutol HS15 and ethyl alcohol measured on day 6; type: organism-based; parameters: dose 25 mg/kg, route intraperitoneal; details: in vivo, 192 h
# [38] = test system: Liver; assay: Drug level in liver of Balb/c mouse xenografted with human Calu3 cells assessed as oncrasin-72 level at 60 mg/kg, iv using compound formulated in Solutol HS15 and ethyl alcohol measured after 24 hrs by HPLC/MS method; type: ADME, organism-based, Calu-3; parameters: dose 60 mg/kg, route intravenous; details: in vivo; how it was run: as §4
smiles,measurement,setting,value
O=C(CC1CCCCC1)OCc1cn(Cc2cccc(Cl)c2)c2ccccc12,Activity,[1],115.5 U/L
same,Stability,[2],2 weeks
same,Activity,[3],inactive
same,Activity,[4],94 U/L
same,remaining at 2160 h,[5],< 5%
same,Stability,[6],90 days
same,Stability,[7],90 days
same,Drug uptake,[8],4.4 µg/g
same,Activity,[9],Toxic
same,Activity,[10],36.3 U/L
same,half-life,[11],1 h
same,Stability,[12],4 weeks
same,Survival,[13],2 weeks
same,Activity,[14],Active
same,Activity,[15],Active
same,t1/2,[16],1.25 h
same,Drug uptake,[17],26.5 µg/g
same,Activity,[18],Non-toxic
same,Activity,[19],50 U/L
same,degraded at 7 h,[20],> 10%
same,Drug uptake,[21],4.7 µg/g
same,Drug uptake,[22],14.9 µg/g
same,Activity,[23],Active
same,Drug metabolism,[24],metabolite_detected
same,Drug uptake,[25],7.3 µg/g
same,Drug metabolism,[26],tde
same,concentration at 24 h,[27],157000 ng/g
same,Drug uptake,[28],5.9 µg/g
same,Drug uptake,[29],68.4 µg/g
same,degraded at 7 h,[30],10%
same,Activity,[31],325.5 U/L
same,Stability,[32],Stable
same,Activity,[33],Non-toxic
same,Drug uptake,[34],7.7 µg/g
same,Activity,[35],Non-toxic
same,Drug uptake,[36],34 µg/g
same,Activity,[37],76 U/L
same,Drug uptake,[38],12.6 µg/g
